Assay results as given in ChEMBL document CHEMBL1240409, “Design, synthesis and evaluation of (E)-alpha-benzylthio chalcones as novel inhibitors of BCR-ABL kinase” (Bioorg Med Chem, 2010).

Experiments:
K562 = assay: Growth inhibition of human K562 cells expressing p210Bcr/Abl after 96 hrs by trypan blue exclusion assay; format: functional, cell-based; settings: K562, 96 h
Outline: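 K562 cells were kept in RPMI with 10% FBS and penicillin–streptomycin at 37 °C under 5% CO2. Cells were seeded at 1 × 10^5 cells/mL with a range of compound concentrations, using DMSO as the negative control. After 96 h, viability was counted by Trypan blue exclusion and expressed as percent of DMSO control to derive GI50.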

DU-145 = assay: Growth inhibition of human DU145 cells after 96 hrs by trypan blue exclusion assay; format: functional; settings: DU-145, 96 h

| SMILES | GI50 (K562) [µM] | GI50 (DU-145) [µM] |
| --- | --- | --- |
| O=C(/C(=C\c1ccc(Cl)cc1Cl)Sc1ccc(Br)cc1)c1ccc(Br)cc1 | 1 | 1 |
| Cc1cc(C)cc(/C=C(\C(=O)c2ccc(Cl)cc2)S(=O)(=O)Cc2ccc(Cl)cc2)c1 | 1 | 1 |
| O=C(/C(=C\c1ccc([N+](=O)[O-])c(O)c1)SCc1ccc(Br)cc1)c1ccc(C(F)(F)F)cc1 | 1 | 1 |
| Cc1ccc(CS(=O)(=O)/C(=C/c2ccc(Cl)cc2)C(=O)c2ccc(Cl)cc2)cc1 | 25 | 25 |
| COc1ccc(C=C(C(=O)c2ccc(OC)cc2)S(=O)(=O)Cc2ccc([N+](=O)[O-])cc2)cc1 | 10 | 25 |
| Cc1ccc(S(=O)(=O)/C(=C/c2cc(C)ccc2C)C(=O)c2ccc(Cl)cc2)cc1 | 1 | 1 |
| COc1ccccc1/C=C(\C(=O)c1ccc(Br)cc1)S(=O)(=O)Cc1ccc(F)cc1 | 25 | 25 |
| O=C(/C(=C\c1ccc(F)cc1C(F)(F)F)[S+]([O-])Cc1ccc(Cl)cc1)c1ccc(Cl)cc1 (stereo not drawn) | 50 | 50 |
| O=C(/C(=C\c1ccc([N+](=O)[O-])c(O)c1)S(=O)(=O)c1ccc(Br)cc1)c1c(F)c(F)c(F)c(F)c1F | 1 | 1 |
| O=C(/C(=C\c1ccc(O)cc1)S(=O)(=O)Cc1ccc(Cl)c(Cl)c1)c1ccc(Cl)cc1 | 10 | 10 |
| O=C(/C(=C\c1ccc(Br)cc1)SCc1ccc(F)cc1)c1ccc(Br)cc1 | 1 | 25 |
| CCOc1ccc(/C=C(\C(=O)c2ccc(Br)cc2)S(=O)(=O)c2ccc(Br)cc2)cc1OC | 1 | 1 |
| O=C(/C(=C\c1ccc(O)cc1)SCc1ccc(Cl)cc1)c1ccc(Cl)cc1 | 1 | 10 |
| Cc1ccc(S(=O)(=O)/C(=C/c2sccc2C)C(=O)c2ccc(Br)cc2)cc1 | 25 | 25 |
| CSc1ccc(/C=C(/SCc2ccc(C)cc2)C(=O)c2ccc(Cl)cc2)cc1 | 10 | 25 |
| O=C(/C(=C\c1cc(I)c(O)c(I)c1)SCc1ccc(Br)cc1)c1ccc(Br)cc1 | 1 | 1 |
| O=C(O)c1ccc(C(=O)/C(=C\c2ccc(N3CCN(Cc4ccccc4)CC3)c([N+](=O)[O-])c2)SCc2ccc(F)cc2)cc1 | 1 | 1 |
| COc1ccccc1/C=C(/Sc1ccc(C)cc1)C(=O)c1ccc(Cl)cc1 | 10 | 25 |
| O=C(/C(=C\c1cc(Br)c(O)c(Br)c1)S(=O)(=O)Cc1ccc(Br)cc1)c1ccc(Br)cc1 | 25 | 25 |
| O=C(/C(=C\c1ccccc1OCc1ccccc1)Sc1ccccc1Cl)c1ccccc1Cl | 50 | 50 |
| Cc1ccc(CS(=O)(=O)/C(=C/c2c[nH]c3ccccc23)C(=O)c2ccc(Cl)cc2)cc1 | > 100 | 25 |
| CSc1ccc(/C=C(/Sc2ccc(C)cc2)C(=O)c2ccc(Br)cc2)cc1 | 1 | 50 |
| O=C(/C(=C\c1ccccc1OCc1ccccc1)S(=O)(=O)Cc1ccc(F)cc1)c1ccc(Cl)cc1 | 1 | 10 |
| O=C(/C(=C\c1ccccc1OCc1ccccc1)Sc1ccc(Br)cc1)c1ccc(Cl)cc1 | 10 | 10 |
| O=C(/C(=C\c1ccc(Br)c([N+](=O)[O-])c1)Sc1ccc(Br)cc1)c1ccc(Br)cc1 | 1 | 1 |
| O=C(/C(=C\c1ccc(Cl)cc1)S(=O)(=O)c1ccc(Cl)cc1)c1ccc(Cl)cc1 | 10 | 25 |
| COc1cc(OC)c(/C=C(/SCc2ccc(Cl)c(Cl)c2)C(=O)c2ccc(Cl)cc2)c(OC)c1 | 10 | 10 |

| SMILES | GI50 (K562) [µM] | GI50 (DU-145) [µM] |
| --- | --- | --- |
| O=C(/C(=C\c1c[nH]c2ccccc12)Sc1ccc(Br)cc1)c1ccc(Br)cc1 | 1 | 1 |
| O=C(/C(=C\c1c(O)cc(O)cc1O)Sc1ccccc1Br)c1ccc(Cl)cc1 | > 100 | > 100 |
| O=C(/C(=C\c1ccc(Br)cc1)Sc1ccccc1Br)c1ccc(Br)cc1 | 8 | 1 |
| CN(C)c1ccc(/C=C(\C(=O)c2ccc(C(=O)O)cc2)S(=O)(=O)Cc2ccc(Cl)cc2)cc1 | > 100 | > 100 |
| CSc1ccc(/C=C(/SCc2ccc(Cl)cc2)C(=O)c2ccc(C(=O)O)cc2)cc1 | > 100 | > 100 |
| Cc1ccc(S/C(=C/c2ccc(F)cc2F)C(=O)c2ccc(Br)cc2)cc1 | > 100 | > 100 |
| O=C(O)c1ccc(C(=O)/C(=C\c2ccc([N+](=O)[O-])c(O)c2)SCc2ccc(Br)cc2)cc1 | 1 | 10 |
| Cc1ccc(CS(=O)(=O)/C(=C/c2cc(C)ccc2C)C(=O)c2ccc(Cl)cc2)cc1 | 1 | 1 |
| O=C(/C(=C\c1c[nH]c2ccc(Br)cc12)SCc1ccc(Cl)cc1Cl)c1ccc(Cl)cc1 | 1 | 10 |
| O=C(/C(=C\c1ccc(O)c([N+](=O)[O-])c1)Sc1ccccc1Br)c1ccc(Cl)cc1 | 10 | 25 |
| Cc1ccc(S(=O)(=O)/C(=C/c2ccccc2OCc2ccccc2)C(=O)c2ccc(Br)cc2)cc1 | 1 | 1 |
| Cc1ccc(CS/C(=C/c2sccc2C)C(=O)c2ccc(Cl)cc2)cc1 | 10 | 10 |
| O=C(/C(=C\c1ccc(Br)c(O)c1)S(=O)(=O)c1ccc(Br)cc1)c1ccc(Br)cc1 | 50 | 50 |
| O=C(/C(=C\c1ccc(-c2ccccc2)s1)SCc1ccc(F)cc1)c1ccc(Br)cc1 | 50 | > 100 |
| Nc1c(Br)cc(Br)cc1/C=C(/Sc1ccc(Br)cc1)C(=O)c1ccc(Br)cc1 | > 100 | > 100 |
| Cc1ccc(S/C(=C/c2cc(C)cc(C)c2)C(=O)c2ccc(Cl)cc2)cc1 | 25 | 50 |
| COc1ccccc1/C=C(\C(=O)c1ccc(Br)cc1)S(=O)(=O)c1ccc(C)cc1 | 1 | 1 |
| O=C(/C(=C\c1ccc(Oc2ccccc2)cc1)Sc1ccc(Br)cc1)c1ccc(Br)cc1 | 50 | 50 |
| Cc1ccc(CS/C(=C/c2ccc(F)c([N+](=O)[O-])c2)C(=O)c2ccc(Cl)c([N+](=O)[O-])c2)cc1 | < 1 | 1 |
| Cc1ccc(CS(=O)(=O)/C(=C/c2c[nH]c3ccc(Br)cc23)C(=O)c2ccc(Cl)cc2)cc1 | 10 | 10 |
| O=C(C(=Cc1ccc(O)c([N+](=O)[O-])c1)SCc1ccc(Br)cc1)c1ccc([N+](=O)[O-])c(Cl)c1 | 1 | 1 |
| Cc1ccc(CS/C(=C/c2ccccc2F)C(=O)c2ccc(Cl)cc2)cc1 | 1 | 10 |
| Cc1ccc(CS/C(=C/c2cc(Cl)cc(Cl)c2)C(=O)c2ccc(Cl)cc2)cc1 | 10 | 10 |
| O=C(/C(=C\c1ccc(OC(F)(F)F)cc1)Sc1ccc(Br)cc1)c1ccc(Br)cc1 | 1 | 10 |
| CN(C)c1ccc(/C=C(/SCc2ccc(Cl)cc2)C(=O)c2ccc(Br)cc2)cc1 | 1 | 10 |
| Cc1ccc(S/C(=C/c2ccc(O)c([N+](=O)[O-])c2)C(=O)c2ccc(Cl)cc2)cc1 | 25 | 10 |
| O=C(/C(=C\c1ccc(O)c([N+](=O)[O-])c1)SCc1ccccc1Cl)c1ccc(Cl)cc1 | 10 | 10 |
